From ChEMBL document CHEMBL1687811, “Outbreak of meropenem-resistant Serratia marcescens comediated by chromosomal AmpC beta-lactamase overproduction and outer membrane protein loss” (2010)
Values after ≈ are worked out from the molar mass of the structure shown.

Columns and labels:
Serratia marcescens [1] = experiment: Antimicrobial activity against Serratia marcescens ATCC 8100 by agar dilution method; assay type: functional
Procedure, shortened: (§1)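 MICs by agar dilution following CLSI guidelines, with E. coli ATCC 25922 and P. aeruginosa ATCC 27853 as MIC reference strains. Where an inhibitor was added, boronic acid or cloxacillin served as the AmpC inhibitor.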

Serratia marcescens [2] = experiment: Antimicrobial activity against beta-lactamase AmpC producing meropenem-resistant Serratia marcescens by agar dilution method; assay type: functional
Procedure, shortened: (§2)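 MICs by agar dilution following CLSI guidelines, with E. coli ATCC 25922 and P. aeruginosa ATCC 27853 as MIC reference strains. Where added, clavulanic acid served as the ESBL inhibitor and phenyl-arginine-β-naphthylamide as the efflux-pump inhibitor, each incorporated into the susceptibility test.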

Escherichia coli [3] = experiment: Antimicrobial activity against azide-resistant Escherichia coli J53 by agar dilution method
Serratia marcescens [4] = experiment: Antimicrobial activity against beta-lactamase ompC intact/ompF deficient Serratia marcescens isolate YMC0566 by agar dilution method; assay type: functional; procedure, shortened: as §2
Serratia marcescens [5] = experiment: Antimicrobial activity against beta-lactamase ompC intact/ompF deficient Serratia marcescens isolate YMC0573 by agar dilution method; assay type: functional; procedure, shortened: as §2
Serratia marcescens [6] = experiment: Antimicrobial activity against Serratia marcescens ATCC 8100 by agar dilution method in presence of 300 ug/ml of boronic acid; assay type: functional; procedure, shortened: as §1
Serratia marcescens [7] = experiment: Antimicrobial activity against Serratia marcescens ATCC 8100 by agar dilution method in presence of 250 ug/ml of cloxacillin; assay type: functional; procedure, shortened: as §1
Serratia marcescens [8] = experiment: Antimicrobial activity against beta-lactamase ompC intact/ompF deficient Serratia marcescens isolate YMC0579 by agar dilution method; assay type: functional; procedure, shortened: as §2
Serratia marcescens [9] = experiment: Antimicrobial activity against beta-lactamase ompC intact/ompF deficient Serratia marcescens isolate YMC0583 by agar dilution method; assay type: functional; procedure, shortened: as §2
Serratia marcescens [10] = experiment: Antimicrobial activity against Serratia marcescens ATCC 8100 by agar dilution method in presence of 4 ug/ml of clavulanic acid; assay type: functional; procedure, shortened: as §2
Serratia marcescens [11] = experiment: Antimicrobial activity against beta-lactamase ompC/ompF deficient Serratia marcescens ATCC 8100 by agar dilution method; assay type: functional
Serratia marcescens [12] = experiment: Antimicrobial activity against beta-lactamase ompC intact/ompF deficient Serratia marcescens isolate YMC0564 by agar dilution method; assay type: functional; procedure, shortened: as §2
Serratia marcescens [13] = experiment: Antimicrobial activity against beta-lactamase ompC intact/ompF deficient Serratia marcescens isolate YMC0584 by agar dilution method; assay type: functional; procedure, shortened: as §2
Escherichia coli [14] = experiment: Antimicrobial activity against azide-resistant Escherichia coli J53 by agar dilution method in presence 4 ug/ml of clavulanic acid; assay type: functional; procedure, shortened: as §2
Serratia marcescens [15] = experiment: Antimicrobial activity against beta-lactamase ompC intact/ompF deficient Serratia marcescens isolate YMC0547 by agar dilution method; assay type: functional; procedure, shortened: as §2
Serratia marcescens [16] = experiment: Antimicrobial activity against beta-lactamase AmpC producing meropenem-resistant Serratia marcescens by agar dilution method in presence of 4 ug/ml of clavulanic acid; assay type: functional; procedure, shortened: as §2
Serratia marcescens [17] = experiment: Antimicrobial activity against beta-lactamase ompC intact/ompF deficient Serratia marcescens isolate YMC0582 by agar dilution method; assay type: functional; procedure, shortened: as §2
Serratia marcescens [18] = experiment: Antimicrobial activity against beta-lactamase ompC intact/ompF deficient Serratia marcescens isolate YMC0570 by agar dilution method; assay type: functional; procedure, shortened: as §2
Serratia marcescens [19] = experiment: Antimicrobial activity against Serratia marcescens ATCC 8100 by agar dilution method in presence of 20 ug/ml of phenyl-arginine-beta-naphthylamide; assay type: functional; procedure, shortened: as §2

C[C@H]1[C@H](NC(=O)/C(=N\OC(C)(C)C(=O)O)c2csc(N)n2)C(=O)N1S(=O)(=O)O [AZTREONAM]
MIC (Serratia marcescens [1]): 64 µg/mL (≈ 147 µM)
MIC (Serratia marcescens [2]): 8 µg/mL (≈ 18.4 µM)

CO/N=C(\C(=O)N[C@@H]1C(=O)N2C(C(=O)O)=C(COC(C)=O)CS[C@H]12)c1csc(N)n1 [CEFOTAXIME]
MIC (Serratia marcescens [1]): > 256 µg/mL
MIC (Escherichia coli [3]): ≤ 0.12 µg/mL
MIC (Serratia marcescens [2]): 32 µg/mL (≈ 70.3 µM)

CO[C@@]1(NC(=O)Cc2cccs2)C(=O)N2C(C(=O)O)=C(COC(N)=O)CS[C@@H]21 [CEFOXITIN]
MIC (Serratia marcescens [1]): > 256 µg/mL
MIC (Escherichia coli [3]): 4 µg/mL (≈ 9.36 µM)
MIC (Serratia marcescens [2]): 4 µg/mL (≈ 9.36 µM)

CC(C)(O/N=C(\C(=O)N[C@@H]1C(=O)N2C(C(=O)[O-])=C(C[n+]3ccccc3)CS[C@H]12)c1csc(N)n1)C(=O)O [CEFTAZIDIME]
MIC (Serratia marcescens [1]): 128 µg/mL (≈ 234 µM)
MIC (Escherichia coli [3]): 0.25 µg/mL (≈ 0.457 µM)
MIC (Serratia marcescens [2]): 2 µg/mL (≈ 3.66 µM)

O=C(O)c1cn(C2CC2)c2cc(N3CCNCC3)c(F)cc2c1=O [CIPROFLOXACIN]
MIC (Serratia marcescens [1]): 8 µg/mL (≈ 24.1 µM)
MIC (Serratia marcescens [2]): ≤ 0.12 µg/mL

C[C@@H](O)[C@H]1C(=O)N2C(C(=O)O)=C(SCCNC=N)C[C@H]12 [IMIPENEM ANHYDROUS]
MIC (Serratia marcescens [4]): 4 µg/mL (≈ 13.4 µM)
MIC (Serratia marcescens [1]): 4 µg/mL (≈ 13.4 µM)
MIC (Serratia marcescens [5]): 4 µg/mL (≈ 13.4 µM)
MIC (Serratia marcescens [6]): 0.5 µg/mL
MIC (Serratia marcescens [7]): 0.094 µg/mL
MIC (Serratia marcescens [8]): 4 µg/mL (≈ 13.4 µM)
MIC (Serratia marcescens [9]): 4 µg/mL (≈ 13.4 µM)
MIC (Serratia marcescens [10]): 4 µg/mL
MIC (Serratia marcescens [11]): 0.02 µg/mL (≈ 0.0668 µM)
MIC (Serratia marcescens [2]): 0.12 µg/mL (≈ 0.401 µM)
MIC (Serratia marcescens [12]): 4 µg/mL (≈ 13.4 µM)
MIC (Serratia marcescens [13]): 8 µg/mL (≈ 26.7 µM)
MIC (Escherichia coli [14]): 0.12 µg/mL
MIC (Serratia marcescens [15]): 8 µg/mL (≈ 26.7 µM)
MIC (Serratia marcescens [16]): 0.06 µg/mL
MIC (Serratia marcescens [17]): 4 µg/mL (≈ 13.4 µM)
MIC (Serratia marcescens [18]): 4 µg/mL (≈ 13.4 µM)
MIC (Serratia marcescens [19]): 4 µg/mL

C[C@@H](O)[C@H]1C(=O)N2C(C(=O)O)=C(S[C@@H]3CN[C@H](C(=O)N(C)C)C3)[C@H](C)[C@H]12 [MEROPENEM]
MIC (Serratia marcescens [4]): 16 µg/mL (≈ 41.7 µM)
MIC (Serratia marcescens [1]): 16 µg/mL (≈ 41.7 µM)
MIC (Serratia marcescens [5]): 16 µg/mL (≈ 41.7 µM)
MIC (Escherichia coli [3]): 0.03 µg/mL (≈ 0.0782 µM)
MIC (Serratia marcescens [6]): 1 µg/mL
MIC (Serratia marcescens [7]): 0.008 µg/mL
MIC (Serratia marcescens [8]): 16 µg/mL (≈ 41.7 µM)
MIC (Serratia marcescens [9]): 16 µg/mL (≈ 41.7 µM)
MIC (Serratia marcescens [10]): 16 µg/mL
MIC (Serratia marcescens [11]): 0.25 µg/mL (≈ 0.652 µM)
MIC (Serratia marcescens [2]): 0.015 µg/mL (≈ 0.0391 µM)
MIC (Serratia marcescens [12]): 16 µg/mL (≈ 41.7 µM)
MIC (Serratia marcescens [13]): 16 µg/mL (≈ 41.7 µM)
MIC (Escherichia coli [14]): 0.015 µg/mL
MIC (Serratia marcescens [15]): 32 µg/mL (≈ 83.4 µM)
MIC (Serratia marcescens [16]): 0.015 µg/mL
MIC (Serratia marcescens [17]): 16 µg/mL (≈ 41.7 µM)
MIC (Serratia marcescens [18]): 16 µg/mL (≈ 41.7 µM)
MIC (Serratia marcescens [19]): 8 µg/mL

CCN1CCN(C(=O)N[C@@H](C(=O)N[C@@H]2C(=O)N3[C@@H]2SC(C)(C)[C@@H]3C(=O)O)c2ccccc2)C(=O)C1=O [PIPERACILLIN]
MIC (Serratia marcescens [1]): > 256 µg/mL
MIC (Escherichia coli [3]): 1 µg/mL (≈ 1.93 µM)
MIC (Serratia marcescens [2]): > 256 µg/mL

GENTAMICIN
MIC (Serratia marcescens [1]): > 256 µg/mL
MIC (Serratia marcescens [2]): 32 µg/mL
